Active and inactive are the calls of the source. No cut-off for these calls is given here.

Test [1] deals with T1, Adrenergic receptor beta (Homo sapiens, UniProt P08588+P07550+P13945). The test is described as follows: Beta adrenergic receptor agonist activity at compound concentration of 100 ug/mL in guinea pig, isolated, carbachol-contracted tracheal preparations. The format is functional. The note with it: Cavia porcellus; target entry is the homologue from another species.
Test [2] deals with T1, Adrenergic receptor beta. The test is described as follows: Beta adrenergic receptor antagonistic activity in guinea pig, isolated, carbachol-contracted tracheal preparations. It counts as functional, Cavia porcellus. The note with it: target entry is the homologue from another species. In outline:
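Guinea pig trachea contracted with carbachol 10 µmol/L, 0.02 N resting tension, Krebs–Henseleit bath. Isoproterenol relaxation curves before and 15 min after antagonist, repeated at higher concentrations after washing. pA2 and slope from Schild plot (Arunlakshana–Schild). Slope difference from 1.0 tested by Student's t test.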

Test [3] is described as follows: Ratio of compound Emax(50) to that of isoproterenol Emax(50) in reserpine-pretreated, guinea pig, isolated, spontaneously beating, right atrial preparation; Expressed as drug Emax(50)/Iso Emax(50) mean. It counts as functional, Cardiac atrium. In outline:
(§1)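 Guinea pigs given reserpine 5 mg/kg i.p., atria removed 18–24 h later and tested with tyramine 17 µmol/L beforehand. Spontaneously beating right atria in Krebs–Henseleit under 0.02 N tension, rate recorded. Cumulative isoproterenol curves (second used, corrected) and one test curve at 30-min intervals. Ratio = molar concentration at 50% own maximum ÷ isoproterenol equivalent, same experiment.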

The target of test [4] is T1, Adrenergic receptor beta. The experiment in a line: Beta adrenergic receptor agonist activity in reserpine pre-treated guinea pig, isolated, spontaneously beating, right atrial preparation. It counts as functional, tissue-based. Conditions: Cavia porcellus; Cardiac atrium; target entry is the homologue from another species. In outline: as §1
Test [5] deals with Felis catus. The experiment in a line: Activity ratio of molar concentration to molar concentration of isoproterenol in HR in choralose anaesthetized cats. It counts as functional. The gist of the method:
(§2)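 Chloralose (80 mg/kg) plus sodium phenobarbitone (6 mg/kg) i.p.-anesthetized, bilaterally vagotomized cats (2.3–3.6 kg, either sex), spontaneously breathing via tracheal cannula. Brachial vein injection in 0.9% NaCl. Carotid blood pressure and pulse-triggered heart rate recorded. Concurrent cumulative dose–response curves followed isoproterenol. Ratio = molar dose giving 50% of own maximum ÷ isoproterenol molar dose giving 50% of its maximum, same animal.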

Test [6] can be described thus: Ratio of compound Emax(50) to that of isoproterenol Emax(50) in guinea pig, isolated, spontaneously beating, right atrial preparation; Expressed as drug Emax(50)/Iso Emax(50) mean. The format is functional, Cardiac atrium. The gist of the method:
(§3)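 Right atria from guinea pigs (300–400 g, either sex) killed by cervical dislocation, in 10-mL Krebs–Henseleit baths under 0.02 N tension, spontaneously beating; rate read by tachograph. Two cumulative isoproterenol curves, then one test-compound curve, 30-min intervals, three washes after each. The second isoproterenol curve was the reference, with a desensitization correction (factor 1.2). Intrinsic activity relative to isoproterenol = 1. Ratio = molar EC50 of drug ÷ molar EC50 of isoproterenol, same experiment.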

In test [7] the target is T1, Adrenergic receptor beta. The test is described as follows: Beta adrenergic receptor antagonistic activity in reserpine pre-treated guinea pig, isolated, spontaneously beating, right atrial preparation. It counts as functional, tissue-based, Cavia porcellus, Cardiac atrium. Conditions: target entry is the homologue from another species.
The target in test [8] is T1, Adrenergic receptor beta. The experiment in a line: Beta adrenergic receptor agonist activity in guinea pig, isolated, spontaneously beating, right atrial preparation. It counts as functional, tissue-based. Conditions: Cavia porcellus; Cardiac atrium; target entry is the homologue from another species. The gist of the method:
as §3

Test [9] concerns Felis catus. The experiment in a line: Activity ratio of molar concentration to molar concentration of isoproterenol in DBP in choralose anaesthetized cats. The format is functional. In outline:
as §2

In test [10] the target is T1, Adrenergic receptor beta. The experiment in a line: Beta adrenergic receptor antagonistic activity in guinea pig, isolated, carbachol-contracted tracheal preparations; NA = No antagonism of isoproterenol responses up to 2.2 x 10E-8 mol/L. The note with it: Cavia porcellus; target entry is the homologue from another species. It counts as functional.
In test [11] the target is T1, Adrenergic receptor beta. The experiment in a line: Beta adrenergic receptor agonist activity in guinea pig, isolated, carbachol-contracted tracheal preparations. The format is functional. Conditions: Cavia porcellus; target entry is the homologue from another species. In outline:
(§4)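 Guinea pigs (300–400 g, either sex) killed by cervical dislocation. Trachea mounted in a 10-mL bath of Krebs–Henseleit under 0.02 N resting tension. Tone raised submaximally with carbachol 10 µmol/L, and relaxation recorded. Cumulative test-compound curves went up to 100 µg/mL, referenced to isoproterenol (=1). Where no maximum was reached, values reflect the 100 µg/mL response. Ratios were taken at 15% of isoproterenol maximum.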

Test [12] addresses T1, Adrenergic receptor beta. The test is described as follows: Beta adrenergic receptor antagonistic activity in reserpine pre-treated guinea pig, isolated, spontaneously beating, right atrial preparation; NA = No antagonism of isoproterenol responses up to 2.2 x 10E-8 mol/L. The format is functional, tissue-based. Conditions: Cavia porcellus; Cardiac atrium; target entry is the homologue from another species. In outline:
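Guinea pigs given reserpine 5 mg/kg i.p. 18–24 h before tissue removal, then checked with tyramine 17 µmol/L. Spontaneously beating right atrium held in Krebs–Henseleit at 0.02 N tension, with rate read by tachograph. Isoproterenol cumulative curves were run before and 15 min after adding the test drug, then repeated after washing at higher drug concentration. pA2 was determined by the Arunlakshana–Schild method.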

Test [13] concerns the target T1, Adrenergic receptor beta. The experiment in a line: Beta adrenergic receptor agonist activity a in guinea pig, isolated, carbachol-contracted tracheal preparations. The format is functional. The note with it: Cavia porcellus; target entry is the homologue from another species. In outline:
as §4

In general, pA2 refers to the negative logarithm of the molar antagonist concentration that doubles the agonist concentration needed for the same response. As for `NCC1NCCc2cc(O)c(O)cc21` (centres undefined), the values for the Intrinsic activity on Adrenergic receptor beta [1], at Adrenergic receptor beta [4] and on Adrenergic receptor beta [8] were 0.2, 0.53 and 0.7, respectively. Besides, the pD2 on Adrenergic receptor beta [1] was 3.44; on Adrenergic receptor beta [4], 4.22; at Adrenergic receptor beta [8], 4.49. The pA2 stood at 4.66 on Adrenergic receptor beta [2] and 4.63 at Adrenergic receptor beta [7]. The Ratio in test [3] was 32600; in test [6] it was 8800. Moreover, the Activity ratio with Felis catus [5] turned out to be 12700.
Turning to `CC(C)NCC1NCCc2cc(O)c(O)cc21` (centres undefined), the figures for the Activity ratio with Felis catus [9] and in the test with Felis catus [5] were 2200 and 1700, respectively. The Intrinsic activity at Adrenergic receptor beta [1] was 0.06; at Adrenergic receptor beta [4], 0.59; at Adrenergic receptor beta [8] it was 0.42. Further, the pD2 at Adrenergic receptor beta [1] stood at 3.49; on Adrenergic receptor beta [4], 5.18; at Adrenergic receptor beta [8], 5.05. Moreover, the results for the pA2 on Adrenergic receptor beta [2] and on Adrenergic receptor beta [7] were 5.05 and 4.84, respectively. Also, the figures for the Ratio in test [3] and in test [6] were 4400 and 2700, respectively.
On to `Oc1ccc(CC2NCCc3cc(O)c(O)cc32)cc1O` (centres undefined), for which the pA2 result at Adrenergic receptor beta [10] and at Adrenergic receptor beta [12] was “inactive” each time. In addition, the pD2 on Adrenergic receptor beta [11] turned out to be 6.45; at Adrenergic receptor beta [4], 7.05; on Adrenergic receptor beta [8], 6.96. Also, the Intrinsic activity was determined as 0.62 at Adrenergic receptor beta [13], 0.95 on Adrenergic receptor beta [4] and 0.94 at Adrenergic receptor beta [8]. The Ratio is 38 in test [3] and 26 in [6].
Regarding `CC(C)(C)NCC1NCCc2cc(O)c(O)cc21` (centres undefined), the values for the Intrinsic activity at Adrenergic receptor beta [1], on Adrenergic receptor beta [4] and on Adrenergic receptor beta [8] were 0.18, 0.29 and 0.14, respectively. Further, the pD2 was determined as 3.51 at Adrenergic receptor beta [1], 5.23 on Adrenergic receptor beta [4] and 5.1 on Adrenergic receptor beta [8]. In addition, the pA2 on Adrenergic receptor beta [2] is 5.76; at Adrenergic receptor beta [7], 4.68. Besides, the values for the Ratio in test [3] and in [6] were 3600 and 2100, respectively. In the test with Felis catus [5], the Activity ratio was determined as 900.
